Data taken from ChEMBL document CHEMBL4715791, “Enhancing Therapeutic Efficacy of Cisplatin by Blocking DNA Damage Repair” (ACS Med Chem Lett, 2016).
The source made the active and inactive calls. The rule behind the calls is not given here.

Experiments:
[1] = system: HeLa; test: Induction of cell cycle arrest in human HeLa cells assessed as accumulation at G2/M phase at 6.8 uM measured after 24 hrs by propidium iodide/RNase staining based flow cytometry (reference value: 10.52 %); type: functional
[2] = system: HeLa; test: Induction of apoptosis in human HeLa cells assessed as late apoptotic cells at 6.8 uM measured after 24 hrs by annexinV-FITC/propidium iodide staining based flow cytometry relative to control; type: functional
[3] = system: A549; test: Potentiation of cisplatin-induced cell cycle arrest in human A549 cells assessed as accumulation at G1 phase at 32.7 uM measured after 24 hrs in presence of cisplatin by propidium iodide/RNase staining based flow cytometry (reference value: 42.35%); type: functional
[4] = system: HeLa; test: Potentiation of cisplatin-induced cell cycle arrest in human HeLa cells assessed as accumulation at S phase at 6.8 uM measured after 24 hrs in presence of cisplatin by propidium iodide/RNase staining based flow cytometry (reference value: 27.18 %); type: functional
[5] = system: HeLa; test: Synergistic anticancer activity against human HeLa cells assessed as combination index at cisplatin to compound ratio of 1:1 measured after 24 to 72 hrs by MTT based Chou-Talalay method; type: functional; conditions: time 24-72 hrs
Outline: (§1)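 Cisplatin and compound given together at fixed molar ratios. Viability read by MTT. Combination index computed at 50% inhibition (CI50); below 1 = synergism, 1 = additivity, above 1 = antagonism. Tested at 24, 48 and 72 h incubation.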

[6] = system: U14; test: Antitumor activity against mouse U14 cells implanted in Kunming mouse assessed as tumor growth inhibition at 1.5 mg/kg, ip administered on day 2, 5, 8 measured after 1 week by caliper method; type: functional, organism-based; conditions: time 1.0 weeks
Outline: (§2)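 KM mice bearing subcutaneous U14 mouse cervical cancer xenografts. Groups received saline, cisplatin 5 mg/kg, compound 1.5 mg/kg, or both (1:1 molar ratio). Relative tumor volume followed over about 2 weeks.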

[7] = system: A549; test: Induction of cell cycle arrest in human A549 cells assessed as accumulation at S phase at 32.7 uM measured after 24 hrs by propidium iodide/RNase staining based flow cytometry (reference value: 27.5 %); type: functional
[8] = system: A549; test: Anticancer activity against human A549 cells assessed as reduction in cell viability measured after 24 to 72 hrs by MTT assay; type: functional, cell-based; conditions: time 24-72 hrs
Outline: (§3)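 MTT viability assay in HeLa and A549 cells, with concentration- and time-dependent exposures.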

[9] = Toxicity in Kunming mouse implanted with mouse U14 cells assessed as change in body weight at 1.5 mg/kg, ip administered on day 2, 5, 8; type: organism-based; conditions: in vivo, 72 h, time 3 day
Outline: (§4)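 U14-xenografted KM mice given saline, cisplatin 5 mg/kg, compound 1.5 mg/kg or both. Body weight monitored as a measure of systemic toxicity.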

[10] = system: A549; test: Synergistic anticancer activity against human A549 cells assessed as combination index at cisplatin:compound ratio of 1:0.5 to 1:3 measured after 24 hrs in presence of cisplatin by MTT based Chou-Talalay method; type: functional; outline: as §1
[11] = system: HeLa; test: Anticancer activity against human HeLa cells assessed as reduction in cell viability at 1 to 100 uM by MTT assay; type: functional, cell-based; conditions: dose 1-100 µM, time 24-72 hrs, TDE = time-dependent effect
[12] = system: HeLa; test: Induction of cell cycle arrest in human HeLa cells assessed as accumulation at S phase at 6.8 uM measured after 24 hrs by propidium iodide/RNase staining based flow cytometry (reference value: 27.21 %); type: functional
[13] = system: HeLa; test: Antagonistic anticancer activity against human HeLa cells assessed as combination index at cisplatin to compound ratio of 1:2 measured after 48 to 72 hrs by MTT based Chou-Talalay method; type: functional; conditions: time 48-72 hrs; outline: as §1
[14] = Potentiation of cisplatin-induced antitumor activity against mouse U14 cells implanted in Kunming mouse assessed as tumor volume at 1.5 mg/kg, ip administered on day 2, 5, 8 cotreated with cisplatin at 5 mg/kg, ip on day 1, 4, 7 and measured at day 10 by caliper method (reference value: 178 +/- 33 mm3); type: functional; conditions: time 10 day; outline: as §2
[15] = system: HeLa; test: Antagonistic anticancer activity against human HeLa cells assessed as combination index at cisplatin to compound ratio of 1:0.3 measured after 48 to 72 hrs by MTT based Chou-Talalay method; type: functional; conditions: time 48-72 hrs; outline: as §1
[16] = system: HeLa; test: Inhibition of PP2A in human HeLa cells assessed as increase in phosphorylated AKT expression level at 2.5 uM measured after 24 hrs by Western blot analysis; type: cell-based
Outline: (§5)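 HeLa cells exposed 24 h to cisplatin, compound or the combination. P-Akt and P-ERK read by Western blot.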

[17] = system: HeLa; test: Inhibition of PP2A in human HeLa cells assessed as increase in phosphorylated ERK expression level at 2.5 uM measured after 24 hrs by Hoechst staining based immunofluorescence assay; type: cell-based
[18] = system: HeLa; test: Synergistic anticancer activity against human HeLa cells assessed as combination index at cisplatin to compound ratio of 1:0.5 measured after 24 hrs by MTT based Chou-Talalay method; type: functional; outline: as §1
[19] = system: HeLa; test: Potentiation of cisplatin-induced apoptosis in human HeLa cells assessed as late apoptotic cells at 6.8 uM measured after 24 hrs in presence of cisplatin by annexinV-FITC/propidium iodide staining based flow cytometry (reference value: 54%); type: functional
[20] = system: HeLa; test: Inhibition of PP2A in human HeLa cells assessed as increase in phosphorylated ERK expression level at 2.5 uM measured after 24 hrs by Western blot analysis; type: cell-based; outline: as §5
[21] = system: HeLa; test: Potentiation of cisplatin-induced apoptosis in human HeLa cells assessed as early apoptotic cells at 6.8 uM measured after 24 hrs in presence of cisplatin by annexinV-FITC/propidium iodide staining based flow cytometry (reference value: 4.8%); type: functional
[22] = Toxicity in Kunming mouse implanted with mouse U14 cells assessed as reduction in body weight at 1.5 mg/kg, ip administered on day 2, 5, 8 cotreated with cisplatin at 5 mg/kg, ip on day 1, 4, 7 and measured after 2 weeks; type: organism-based; conditions: in vivo, 336 h; outline: as §4
[23] = system: U14; test: Antitumor activity against mouse U14 cells implanted in Kunming mouse assessed as tumor growth inhibition at 1.5 mg/kg, ip administered on day 2, 5, 8 measured after 2 weeks by caliper method; type: functional, organism-based; outline: as §2
[24] = system: HeLa; test: Effect on total ERK level in human HeLa cells at 2.5 uM measured after 24 hrs by Hoechst staining based immunofluorescence assay; type: functional, cell-based
[25] = system: A549; test: Induction of cell cycle arrest in human A549 cells assessed as accumulation at G1 phase at 32.7 uM measured after 24 hrs by propidium iodide/RNase staining based flow cytometry (reference value: 60.8 %); type: functional
[26] = system: HeLa; test: Inhibition of PP2A in human HeLa cells assessed as increase in phosphorylated Akt expression level at 2.5 uM measured after 24 hrs by Hoechst staining based immunofluorescence assay; type: cell-based
[27] = system: HeLa; test: Inhibition of PP2A in human HeLa cells assessed as enzyme activity at 10 uM measured after 3 hrs in presence of cisplatin by malachite green phosphatase assay relative to control; type: cell-based; set-up: scale not given: the % may be the effect or the level left
Outline: (§6)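 PP2A activity measured in HeLa cells after 3 h exposure to compound, alone or combined with cisplatin. Activity expressed as % of untreated control.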

[28] = system: A549; test: Induction of cell cycle arrest in human A549 cells assessed as accumulation at G2/M phase at 32.7 uM measured after 24 hrs by propidium iodide/RNase staining based flow cytometry (reference value: 11.7 %); type: functional
[29] = Toxicity in Kunming mouse implanted with mouse U14 cells assessed as reduction in body weight at 1.5 mg/kg, ip administered on day 2, 5, 8 cotreated with cisplatin at 5 mg/kg, ip on day 1, 4, 7 and measured after 1 week; type: organism-based; conditions: in vivo, 168 h, time 1 weeks; outline: as §4
[30] = system: HeLa; test: Effect on tubulin expression in human HeLa cells at 2.5 uM measured after 24 hrs by Hoechst staining based immunofluorescence assay; type: functional, cell-based
[31] = system: A549; test: Induction of apoptosis in human A549 cells at 32.7 uM measured after 24 hrs by annexinV-FITC/propidium iodide staining based flow cytometry relative to control; type: functional
[32] = system: HeLa; test: Effect on total ERK level in human HeLa cells at 2.5 uM measured after 24 hrs in presence of cisplatin by Hoechst staining based immunofluorescence assay; type: functional, cell-based
[33] = system: HeLa; test: Inhibition of PP2A in human HeLa cells assessed as enzyme activity at 10 uM measured after 3 hrs by malachite green phosphatase assay relative to control; type: cell-based; set-up: scale not given: the % may be the effect or the level left; outline: as §6
[34] = system: HeLa; test: Effect on total Akt expression in human HeLa cells at 2.5 uM measured after 24 hrs by Hoechst staining based immunofluorescence assay; type: functional, cell-based
[35] = system: HeLa; test: Effect on total Akt expression in human HeLa cells at 2.5 uM measured after 24 hrs in presence of cisplatin by Hoechst staining based immunofluorescence assay; type: functional, cell-based
[36] = system: A549; test: Potentiation of cisplatin-induced apoptosis in human A549 cells at 32.7 uM measured after 24 hrs in presence of cisplatin by annexinV-FITC/propidium iodide staining based flow cytometry (reference value: 36.9%); type: functional
[37] = system: HeLa; test: Induction of cell cycle arrest in human HeLa cells assessed as accumulation at G1 phase at 6.8 uM measured after 24 hrs by propidium iodide/RNase staining based flow cytometry (reference value: 62.27 %); type: functional
[38] = system: A549; test: Potentiation of cisplatin-induced cell cycle arrest in human A549 cells assessed as accumulation at G2/M phase at 32.7 uM measured after 24 hrs in presence of cisplatin by propidium iodide/RNase staining based flow cytometry (reference value: 36.13 %); type: functional
[39] = system: HeLa; test: Anticancer activity against human HeLa cells assessed as reduction in cell viability measured after 24 to 72 hrs by MTT assay; type: functional, cell-based; conditions: dose 1-100 µM, time 24-72 hrs; outline: as §3
[40] = system: A549; test: Potentiation of cisplatin-induced cell cycle arrest in human A549 cells assessed as accumulation at S phase at 32.7 uM measured after 24 hrs in presence of cisplatin by propidium iodide/RNase staining based flow cytometry (reference value: 21.52 %); type: functional
[41] = system: HeLa; test: Potentiation of cisplatin-induced cell cycle arrest in human HeLa cells assessed as accumulation at G2/M phase at 6.8 uM measured after 24 hrs in presence of cisplatin by propidium iodide/RNase staining based flow cytometry (reference value: 11.69 %); type: functional
[42] = system: HeLa; test: Inhibition of PP2A in human HeLa cells assessed as increase in phosphorylated Akt expression level at 2.5 uM measured after 24 hrs in presence of cisplatin by Hoechst staining based immunofluorescence assay; type: cell-based
[43] = system: HeLa; test: Potentiation of cisplatin-induced cell cycle arrest in human HeLa cells assessed as accumulation at G1 phase at 6.8 uM measured after 24 hrs in presence of cisplatin by propidium iodide/RNase staining based flow cytometry (reference value: 61.13 %); type: functional
[44] = system: HeLa; test: Effect on tubulin expression in human HeLa cells at 2.5 uM measured after 24 hrs in presence of cisplatin by DAPI staining based immunofluorescence assay
[45] = system: HeLa; test: Induction of apoptosis in human HeLa cells assessed as early apoptotic cells at 6.8 uM measured after 24 hrs by annexinV-FITC/propidium iodide staining based flow cytometry relative to control; type: functional
[46] = system: HeLa; test: Inhibition of PP2A in human HeLa cells assessed as increase in phosphorylated ERK expression level at 2.5 uM measured after 24 hrs in presence of cisplatin by Hoechst staining based immunofluorescence assay; type: cell-based

With `CC(C)(C)OC(=O)N1CCN(C(=O)C2C3CCC(O3)C2C(=O)O)CC1` (stereo unspecified) the Activity [1] was 23.28%, the Activity [2] was 21.8% and the Activity [3] was 38.95%. The Activity [4] was 27.87%, the CI50 [5] was less than 1 and the “growth inhibition (GI)” value [6] was “inactive”. For the same compound, the Activity [7] was 36.61%, the Activity [8] was “Active” and the Activity [9] was “Toxic”. For the same compound, the CI50 [10] was less than 1, the Activity [11] was “Tde” and the Activity [12] was 34.21%. The CI50 [13] was greater than 1, the Activity [14] was 97 mm3 and the CI50 [15] was greater than 1. The inhibition [16] was “Active”, the inhibition [17] was “Active” and the CI50 [18] was less than 1. For the same compound, the Activity [19] was 64.1%, the inhibition [20] was “Active” and the Activity [21] was 6.4%. The Activity [22] was “Non-Toxic”, the “growth inhibition (GI)” value [23] was “Active” and the Activity [24] was “inactive”. The Activity [25] was 52.07%, the inhibition [26] was “Active” and the Activity [27] was 86%. The Activity [28] was 11.32%, the Activity [29] was “Toxic” and the Activity [30] was “inactive”. The Activity [31] was 35.5%, the Activity [32] was “inactive” and the Activity [33] was 78.5%. For the same compound, the Activity [34] was “inactive”, the Activity [35] was “inactive” and the Activity [36] was 41.5%. For the same compound, the Activity [37] was 42.51%, the Activity [38] was 15.34% and the Activity [39] was “Dose-dependent effect”. For the same compound, the Activity [40] was 45.71%, the Activity [41] was 31.46% and the inhibition [42] was “Active”. The Activity [43] was 40.67%, the Activity [44] was “inactive” and the Activity [45] was 5.4%. The inhibition [46] was “Active”.
